Data set [1] is described as follows: Cytotoxicity against HELF assessed as cell viability after 6 days by MTT assay. The format is cell-based. The conditions noted are these: human, HELF cells. Summed up: (§1)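 HELF exposed to rising ODN concentrations (up to 10 μM) for 6 days; viable cells measured by MTT. CC50 taken as concentration that cuts viability to 50%.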
On the technique in general: Tetrazolium assays rely on reduction of a dye to a coloured formazan, in cell work by metabolically active cells.

In data set [2] the test system is Human alphaherpesvirus 1. Briefly: Antimicrobial activity against Human herpesvirus 1 infected in compound pretreated HELF assessed as inhibition of viral replication at 0.1 uM. In kind it is functional, organism-based. In outline: (§2)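 HELF pretreated with ODN (0.1 or 1 μM) 1 h before infection with a clinical HSV-1 isolate at MOI 0.1; ODN kept in medium after 2 h adsorption. Harvest at 48 h p.i., sonication, plaque titration on Vero cells. Means ± SD of three independent experiments.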

The test system of data set [3] is Human alphaherpesvirus 1. Kind of data set: Antimicrobial activity against Human herpesvirus 1 infected in compound pretreated HELF assessed as inhibition of viral replication at 1 uM. The format is functional, organism-based. Summed up: as §2
Data set [4] deals with Human betaherpesvirus 5. Briefly: Antimicrobial activity against Human cytomegalovirus AD169 infected in HELF assessed as inhibition of viral replication at 0.1 uM measured after 6 days post-infection. In kind it is functional, organism-based.
Data set [5] has as its system Human betaherpesvirus 5. Kind of data set: Antimicrobial activity against Human cytomegalovirus AD169 infected in HELF assessed as inhibition of viral replication at 1 uM measured after 6 days post-infection. In kind it is functional, organism-based.
In data set [6] the test system is Human betaherpesvirus 5. Kind of data set: Antimicrobial activity against 0.1 uM compound pretreated Human cytomegalovirus AD169 infected in HELF assessed as reduction in viral titer at 4 degC. The format is functional, organism-based. Summed up: (§3)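 HCMV AD169 (10^4 PFU) incubated with ODN at 0.1 μM at 4 or 37°C for various times; samples then diluted to bring ODN below an antivirally active level; residual infectivity titrated by plaque assay on HELF. Means ± SD of three independent experiments.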

Data set [7] concerns Human betaherpesvirus 5. Kind of data set: Antimicrobial activity against 0.1 uM compound pretreated Human cytomegalovirus AD169 infected in HELF assessed as reduction in viral titer 37 degC. The format is functional, organism-based. Summed up: as §3
In data set [8] the test system is Human betaherpesvirus 5. Kind of data set: Antimicrobial activity against Human cytomegalovirus AD169 infected in 0.1 uM compound pretreated HELF assessed as inhibition of viral replication measured after 6 days post-infection. In kind it is functional, organism-based. In outline:
(§4)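 HELF pretreated with ODN 1 h before infection with HCMV AD169 (MOI 1); ODN kept in medium after 2 h adsorption at 37°C. At 6 days p.i., cells plus supernatants sonicated and titrated by plaque assay on HELF; plaques counted microscopically, expressed as PFU/ml (log10) or % of control. IC50/IC90 by linear regression; duplicate wells, three independent experiments, means ± SD.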

The subject of data set [9] is Human betaherpesvirus 5. Kind of data set: Antimicrobial activity against Human cytomegalovirus AD169 infected in 1 uM compound pretreated HELF assessed as inhibition of viral replication measured after 6 days post-infection. In kind it is functional, organism-based. In outline: as §4
The subject of data set [10] is Human betaherpesvirus 5. Briefly: Antimicrobial activity against Human cytomegalovirus AD169 infected in compound pretreated HELF assessed as inhibition of viral replication measured after 6 days post-infection. In kind it is functional, organism-based. To be noted: Human betaherpesvirus 5, AD169, HELF. Summed up:
as §4

Data set [11] is described as follows: Cytotoxicity against HELF assessed as cell viability by MTT assay after 6 days at <=10 uM. In kind it is cell-based. To be noted: human, 144 h. In outline: as §1

Active and inactive are the calls of the source. No cut-off for these calls is given here.

On to `Cc1cn([C@H]2C[C@H](OP(O)(=S)OC[C@H]3O[C@@H](n4ccc(N)nc4=O)[C@H](O)[C@@H]3OP(O)(=S)OC[C@H]3O[C@@H](n4cnc5c(=O)[nH]c(N)nc54)[C@H](O)[C@@H]3OP(O)(=S)OC[C@H]3O[C@@H](n4cc(C)c(=O)[nH]c4=O)C[C@@H]3OP(O)(=S)OC[C@H]3O[C@@H](n4ccc(N)nc4=O)[C@H](O)[C@@H]3OP(O)(=S)OC[C@H]3O[C@@H](n4cnc5c(=O)[nH]c(N)nc54)[C@H](O)[C@@H]3OP(O)(=S)OC[C@H]3O[C@@H](n4cc(C)c(=O)[nH]c4=O)C[C@@H]3OP(O)(=S)OC[C@H]3O[C@@H](n4cc(C)c(=O)[nH]c4=O)C[C@@H]3OP(O)(=S)OC[C@H]3O[C@@H](n4cc(C)c(=O)[nH]c4=O)C[C@@H]3OP(O)(=S)OC[C@H]3O[C@@H](n4cc(C)c(=O)[nH]c4=O)C[C@@H]3OP(O)(=S)OC[C@H]3O[C@@H](n4cnc5c(=O)[nH]c(N)nc54)[C@H](O)[C@@H]3OP(O)(=S)OC[C@H]3O[C@@H](n4cc(C)c(=O)[nH]c4=O)C[C@@H]3OP(O)(=S)OC[C@H]3O[C@@H](n4ccc(N)nc4=O)[C@H](O)[C@@H]3OP(O)(=S)OC[C@H]3O[C@@H](n4cnc5c(=O)[nH]c(N)nc54)[C@H](O)[C@@H]3OP(O)(=S)OC[C@H]3O[C@@H](n4cc(C)c(=O)[nH]c4=O)C[C@@H]3OP(O)(=S)OC[C@H]3O[C@@H](n4cc(C)c(=O)[nH]c4=O)C[C@@H]3OP(O)(=S)OC[C@H]3O[C@@H](n4cc(C)c(=O)[nH]c4=O)C[C@@H]3OP(O)(=S)OC[C@H]3O[C@@H](n4cc(C)c(=O)[nH]c4=O)C[C@@H]3OP(O)(=S)OC[C@H]3O[C@@H](n4cc(C)c(=O)[nH]c4=O)C[C@@H]3OP(O)(=S)OC[C@H]3O[C@@H](n4cc(C)c(=O)[nH]c4=O)C[C@@H]3OP(O)(=S)OC[C@H]3O[C@@H](n4cc(C)c(=O)[nH]c4=O)C[C@@H]3OP(O)(=S)OC[C@H]3O[C@@H](n4ccc(N)nc4=O)[C@H](O)[C@@H]3OP(O)(=S)OC[C@H]3O[C@@H](n4cnc5c(=O)[nH]c(N)nc54)[C@H](O)[C@@H]3OP(O)(=S)OC[C@H]3O[C@@H](n4cnc5c(N)ncnc54)[C@H](O)[C@@H]3OP(O)(O)=S)[C@@H](CO)O2)c(=O)[nH]c1=O` (stereo partly specified), for which the CC50 (as a rule, the concentration at which the toxic effect on the cells reaches its halfway point) at 144 h in [1] is above 10 µM. The inhibition result in the data set on Human alphaherpesvirus 1 [2], in the data set with Human alphaherpesvirus 1 [3], with Human betaherpesvirus 5 [4], in the data set on Human betaherpesvirus 5 [5], in the data set on Human betaherpesvirus 5 [6] and in the data set on Human betaherpesvirus 5 [7] was “inactive” throughout. Moreover, the inhibition entry with Human betaherpesvirus 5 [8] and in the data set on Human betaherpesvirus 5 [9] was “Active” throughout. The IC50 (in general, the midpoint of a concentration-inhibition curve) in the data set with Human betaherpesvirus 5 [10] came to 20 nM. The IC90 (commonly the concentration at which the effect reaches the 90% level) in the data set on Human betaherpesvirus 5 [10] is 100 nM. Moreover, the Activity entry in [11] was “Non-toxic”.

As for `Cc1cn([C@H]2C[C@H](OP(O)(O)=S)[C@@H](COP(O)(=S)O[C@H]3C[C@H](n4cc(C)c(=O)[nH]c4=O)O[C@@H]3COP(O)(=S)O[C@H]3[C@@H](O)[C@H](n4cnc5c(=O)[nH]c(N)nc54)O[C@@H]3COP(O)(=S)O[C@H]3[C@@H](O)[C@H](n4ccc(N)nc4=O)O[C@@H]3COP(O)(=S)O[C@H]3C[C@H](n4cc(C)c(=O)[nH]c4=O)O[C@@H]3COP(O)(=S)O[C@H]3[C@@H](O)[C@H](n4cnc5c(=O)[nH]c(N)nc54)O[C@@H]3COP(O)(=S)O[C@H]3C[C@H](n4cc(C)c(=O)[nH]c4=O)O[C@@H]3COP(O)(=S)O[C@H]3C[C@H](n4cc(C)c(=O)[nH]c4=O)O[C@@H]3COP(O)(=S)O[C@H]3C[C@H](n4cc(C)c(=O)[nH]c4=O)O[C@@H]3COP(O)(=S)O[C@H]3C[C@H](n4cc(C)c(=O)[nH]c4=O)O[C@@H]3COP(O)(=S)O[C@H]3[C@@H](O)[C@H](n4cnc5c(=O)[nH]c(N)nc54)O[C@@H]3COP(O)(=S)O[C@H]3[C@@H](O)[C@H](n4ccc(N)nc4=O)O[C@@H]3COP(O)(=S)O[C@H]3C[C@H](n4cc(C)c(=O)[nH]c4=O)O[C@@H]3COP(O)(=S)O[C@H]3[C@@H](O)[C@H](n4cnc5c(=O)[nH]c(N)nc54)O[C@@H]3COP(O)(=S)O[C@H]3[C@@H](O)[C@H](n4ccc(N)nc4=O)O[C@@H]3COP(O)(=S)O[C@H]3C[C@H](n4cc(C)c(=O)[nH]c4=O)O[C@@H]3COP(O)(=S)O[C@H]3C[C@H](n4cc(C)c(=O)[nH]c4=O)O[C@@H]3COP(O)(=S)O[C@H]3C[C@H](n4cc(C)c(=O)[nH]c4=O)O[C@@H]3COP(O)(=S)O[C@H]3[C@@H](O)[C@H](n4cnc5c(=O)[nH]c(N)nc54)O[C@@H]3COP(O)(=S)O[C@H]3[C@@H](O)[C@H](n4ccc(N)nc4=O)O[C@@H]3COP(O)(=S)O[C@H]3C[C@H](n4cc(C)c(=O)[nH]c4=O)O[C@@H]3COP(O)(=S)O[C@H]3[C@@H](O)[C@H](n4cnc5c(=O)[nH]c(N)nc54)O[C@@H]3COP(O)(=S)O[C@H]3[C@@H](O)[C@H](n4ccc(N)nc4=O)O[C@@H]3COP(O)(=S)O[C@H]3C[C@H](n4cc(C)c(=O)[nH]c4=O)O[C@@H]3CO)O2)c(=O)[nH]c1=O` (stereo partly specified), the cytotoxic concentration (CC50) at 144 h in data set [1] is above 10 µM. Also, the inhibition entry with Human alphaherpesvirus 1 [2], in the data set on Human alphaherpesvirus 1 [3], with Human betaherpesvirus 5 [4], in the data set on Human betaherpesvirus 5 [5], in the data set on Human betaherpesvirus 5 [6] and with Human betaherpesvirus 5 [7] was “inactive” in each case. Besides, the inhibition entry in the data set with Human betaherpesvirus 5 [8] and in the data set on Human betaherpesvirus 5 [9] was “Active” in each case. Besides, in the data set on Human betaherpesvirus 5 [10], the IC50 was 50 nM. Moreover, the IC90 with Human betaherpesvirus 5 [10] was 800 nM. Further, in data set [11], the Activity result is reported as “Non-toxic”.

With `Cc1cn([C@H]2C[C@H](OP(O)(O)=S)[C@@H](COP(O)(=S)O[C@H]3C[C@H](n4cc(C)c(=O)[nH]c4=O)O[C@@H]3COP(O)(=S)O[C@H]3[C@@H](O)[C@H](n4cnc5c(=O)[nH]c(N)nc54)O[C@@H]3COP(O)(=S)O[C@H]3[C@@H](O)[C@H](n4ccc(N)nc4=O)O[C@@H]3COP(O)(=S)O[C@H]3[C@@H](O)[C@H](n4cnc5c(N)ncnc54)O[C@@H]3COP(O)(=S)O[C@H]3[C@@H](O)[C@H](n4cnc5c(=O)[nH]c(N)nc54)O[C@@H]3COP(O)(=S)O[C@H]3C[C@H](n4cc(C)c(=O)[nH]c4=O)O[C@@H]3COP(O)(=S)O[C@H]3[C@@H](O)[C@H](n4ccc(N)nc4=O)O[C@@H]3COP(O)(=S)O[C@H]3[C@@H](O)[C@H](n4ccc(N)nc4=O)O[C@@H]3COP(O)(=S)O[C@H]3C[C@H](n4cc(C)c(=O)[nH]c4=O)O[C@@H]3COP(O)(=S)O[C@H]3C[C@H](n4cc(C)c(=O)[nH]c4=O)O[C@@H]3COP(O)(=S)O[C@H]3[C@@H](O)[C@H](n4cnc5c(=O)[nH]c(N)nc54)O[C@@H]3COP(O)(=S)O[C@H]3[C@@H](O)[C@H](n4ccc(N)nc4=O)O[C@@H]3COP(O)(=S)O[C@H]3[C@@H](O)[C@H](n4cnc5c(N)ncnc54)O[C@@H]3COP(O)(=S)O[C@H]3[C@@H](O)[C@H](n4cnc5c(=O)[nH]c(N)nc54)O[C@@H]3COP(O)(=S)O[C@H]3C[C@H](n4cc(C)c(=O)[nH]c4=O)O[C@@H]3COP(O)(=S)O[C@H]3[C@@H](O)[C@H](n4cnc5c(N)ncnc54)O[C@@H]3COP(O)(=S)O[C@H]3[C@@H](O)[C@H](n4ccc(N)nc4=O)O[C@@H]3COP(O)(=S)O[C@H]3[C@@H](O)[C@H](n4ccc(N)nc4=O)O[C@@H]3COP(O)(=S)O[C@H]3C[C@H](n4cc(C)c(=O)[nH]c4=O)O[C@@H]3CO)O2)c(=O)[nH]c1=O` (stereo partly specified), the CC50 at 144 h in data set [1] was above 10 µM. Moreover, the inhibition result in the data set with Human alphaherpesvirus 1 [2], in the data set with Human alphaherpesvirus 1 [3], in the data set on Human betaherpesvirus 5 [4], in the data set on Human betaherpesvirus 5 [5], in the data set on Human betaherpesvirus 5 [6] and in the data set on Human betaherpesvirus 5 [7] was “inactive” in each case. The inhibition result in the data set on Human betaherpesvirus 5 [8] and with Human betaherpesvirus 5 [9] was “Active” throughout. In addition, the IC50 in the data set on Human betaherpesvirus 5 [10] is 40 nM. The IC90 in the data set on Human betaherpesvirus 5 [10] came out at 900 nM. The Activity entry in data set [11] was “Non-toxic”.
